Tested on: MS2 coat protein
Experiment: apparent Kd, MS2 coat protein; higher = weaker binding; RNA-MaP array; FMN 200 µM where present
Summary of the method: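 Green signal was scaled to red-channel RNA signal and control-cluster median Fmax, and the apparent Kd was taken as the median of filtered per-cluster binding-curve fits. The binding series used SNAP-549-labelled MS2 coat protein from 0.7 or 1.5 nM, doubling to 3 µM, on designs transcribed by stalled E. coli RNA polymerase on Illumina sequencing-chip clusters. Each series ran without and then with constant ligand in 100 mM Tris-HCl pH 7.5, 80 mM KCl, 4 mM MgCl2, BSA, DTT, yeast tRNA and Tween-20.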

[1] = designed as: OFF switch for flavin mononucleotide, no ligand
[2] = ligand present: flavin mononucleotide, designed as: OFF switch for flavin mononucleotide
[3] = designed as: ON switch for flavin mononucleotide, no ligand
[4] = ligand present: flavin mononucleotide, designed as: ON switch for flavin mononucleotide

| Sequence | apparent Kd [1] [nM] | apparent Kd [2] [nM] | apparent Kd [3] [nM] | apparent Kd [4] [nM] |
| --- | --- | --- | --- | --- |
| GUCGUGUGAGGAUAUGAUUUUUCGGCGGGCUUGCGUCUGCUUCAGAAGGCACAUGAGGAUCACCCAUGUUUGUC | 12 | 29.5 | – | – |
| UCGACUAGCGCCAGUCGAACAUGAGGAUCACCCAUGUACUCCAGAAGGCCGCCCAAGAACGGAGUGGAGGAUAUGGAGGUUCUC | – | – | 42.9 | 30.4 |
| CUAUAUAAUACCUCAUGUACAUGAGGAUCACCCAUGUUAACUAAGGAUAUAUUUAUAUUAAUAAAGUAGAAGGUAGUACUAUUU | 23.4 | 18.8 | – | – |
| GAGAGGUCAGGAUAUGCAUGGCGGGACUUGCGUCGUGGCGUGCAGAAGGGACAUGAGGAUCACCCAUGUGGAGG | 169 | 203 | – | – |
| CUUAUGUGAGGAUAUCAGUAGUGAUACGAUAGUAUUACUGCUGAGAAGGCACAUGAGGAUCACCCAUGUUCCUU | 26.1 | 51.9 | – | – |
| ACUUGUAAGUAGAAGGUAGUCAUUAUAUUAAUCAUGUAAACAUGAGGAUCACCCAUGUAGAGUACUAAGGAUAUACAUCGAUAG | – | 9.91 | – | – |
| GGGAAGUGCCAGAAGGCUCCCGGAUUCCUAGGGAGAGGAUAUGGCACAUGAGGAUCACCCAUGUGGUAGAUCUGUUUCGAAGUG | 30.4 | 16.9 | – | – |
| UUUUACAUAGGAUAUAGUUUGUUGUACAUGAGGAUCACCCAUGUUUUUGUUUGUGCUUUUCUAGAAGGAUGUUUCU | 29.2 | 25.4 | – | – |
| AAUCCACAUGAGGAUCACCCAUGUCAGGAUAUUGUUACUAGAGCGCACCUGUGUUCUACGAGAAGGGACUAAAC | 12 | 12.2 | – | – |
| GAAAAACAUGAGGAUCACCCAUGUGAGAAUAUGGGAGGAUAUUCAAAGACGAAAGUCAAAGAAGAAGGCCUAAAAG | – | – | 153 | 37.4 |
| UGUCGGAGCAGAGGAUAUUACAUGAGGAUCACCCAUGUAUGAACCAAUAGCUGGAAACAGCAAAGUAAGAAGGCUGCUCCGACA | 6.28 | 79.4 | – | – |
| UGGUACAUCGCAGGAUAUCAUGUAGAUACAUGAGGAUCACCCAUGUCGAUGGAGACAUCGGAGAUUGAGAAGGGCGAUGUACCU | – | – | 907 | 41.1 |
| ACAUGAGGAUCACCCAUGUGGAGUGAAGAAGGUAGAUACUUAUGACUCUCCCAUGUACAUAGGACUGAGGAUAUUCUAAUAAUU | – | – | 30.8 | 24 |
| AUUAAACAUGAGGAUCACCCAUGUAAUAUUAUGGGAGGAUAUGCGAAUUUAAUUAAUUAAGCAGAAGGCCUAAUUA | – | – | 108 | 19 |
| GGUAGAGAGCAGGAUAUCUUGGGUAAGUAUCGUAGAGAAGGGCUCACAUGAGGAUCACCCAUGUGGUCCAAGAU | 15.5 | 34.2 | – | – |
| CAGGUAGACUGAGGAUAUACAAUAAAGACCUAGUCUAUCUAGGUCUUCACAUGAGGAUCACCCAUGUAGAAGGCAGUCUGCCUG | 19.1 | 38.5 | – | – |
| GACUUGUUAGGAUAUCUUACUUUUGCAUCAUAGUAACCAUUGGAGAAGGGACAUGAGGAUCACCCAUGUUUGGA | 32.9 | 28.9 | – | – |
| GUCAGCUCGUGAGGAUAUACAACACUGCUUCGGCAGUGUAUUUAGAUCACAUGAGGAUCACCCAUGUAGAAGGCACGAGCUGAU | 15.6 | 363 | – | – |
| AUCCGGAGUCAGGAUAUGUGGCUAAAGAUGCGCAUAGAAGGGAUUACAUGAGGAUCACCCAUGUGGCUUACAUG | 132 | 109 | – | – |

| Sequence | apparent Kd [1] [nM] | apparent Kd [2] [nM] | apparent Kd [3] [nM] | apparent Kd [4] [nM] |
| --- | --- | --- | --- | --- |
| AGAUCACAUGAGGAUCACCCAUGUGAGGAUAUGAUACUAUGUACUUCGGUACAUAGUAUCAGAAGGCAUGUGGA | 56.7 | 109 | – | – |
| GCAUGCUAUGUCAGGAUAUACCUGUGGAUACAUAGGUAGAAGGGACAUGAGGAUCACCCAUGUCCUAAUCAUGC | 12.8 | 14.9 | – | – |
| AGAAAGAAGCAAGGAUAUUGUAAGGUUAAUGUACAAGAAGGUGCUGUUUAUGUCUCUUAACAUGAGGAUCACCCAUGUAUUGGU | – | – | 52.6 | 44.1 |
| UCGCGAUGAGGAUAUACAUAGAAAUAGAUUCAUGUAAAACUACAUGAGGAUCACCCAUGUAGAAGGCAUUGCGU | 23 | 128 | – | – |
| UUUGCAACAUGAGGAUCACCCAUGUAGGAUAUCGCUAUUGUAAUCAUGAAACAUGAUUACAAUAGCGAGAAGGACAUAUGCGGG | 44.4 | 35 | – | – |
| CGGCGCUGUCGAGAGGAUAUGCGGUGAUGGACAUGAGGAUCACCCAUGUUAGCGAUAGCAUUACGGUAGAAGGCUCUAUAGUUGC | – | – | 362 | 93.2 |
| GGAUGAGAAACUCAUCCAUAACGAACAUGAGGAUCACCCAUGUAGGAUAUGCUACUCAAAGAGUAGCAGAAGGACAUGUGCCUU | 29.8 | 259 | – | – |
| GCGUUGAACGAGAAGGCCAAUACAUGAGGAUCACCCAUGUUAAGAUGUUUUGGAGGAUAUCGAUCGUCGUCUCAUGAGCAACGC | 5.3 | 6.24 | – | – |
| UACAUUACUUAGAAGGGAUAUAUAUAAUUUUAGUCAGGAUAUAGAUACAAUACAACAUGAGGACAUGAGGAUCACCCAUGUAUU | – | – | 17.9 | 13.4 |
| CCGUUACAUGAGGAUCACCCAUGUGAGGAUAUCGGGAUGACUGGCAGCGUGCGGGACUCGAGAAGGCACUGGGC | 46.1 | 41.5 | – | – |
| GUCAUGGUAACAGGAUAUCGUUGAUAAAAGUUAUACAUGAGGAUCACCCAUGUCCGCACUAAGGGCGAGAAGGGUUAUUAUCAC | – | – | 501 | 382 |
| CCACCCUGAGGAUAUCCACCCUCAUACAUGAGGAUCACCCAUGUUCAUCCCUGAGUUCCCGGAGAAGGCAGAUUCC | 55.3 | 47.5 | – | – |
| ACCUCACAUGAGGAUCACCCAUGUCAGGAUAUACCCAAAGCUGCGAAAAUAUCCAGCUGUAGAAGGGACAGGCU | 13.9 | 16.1 | – | – |
| UACAGCUUGACAGGAUAUACAUCACUGCGAAAGCAGUGUAUCUUAAUAACAUGAGGAUCACCCAUGUAGAAGGGUCGAGCUGUA | 19.8 | 35.9 | – | – |
| AGUGUGUGGCAGGAUAUGCGAUUUGUCGGUGUUGCAGAAGGGUCUACAUGAGGAUCACCCAUGUGUGCGGUUGA | 184 | 309 | – | – |
| AGCCUACAUGAGGAUCACCCAUGUCAGGAUAUCUCGCGGCGUGUCAAGUUCACACUGCAGAGAAGGGACUCGGG | 58.1 | 66.9 | – | – |
| AAAACAUGAGGAUCACCCAUGUAAAGAACGGUUAAUAAAUGUGAGGAUAUACUAAAAUUUAGGUAGUAGAAGGCACUGGGUACA | – | – | 24.1 | 25.7 |
| GCCAUUUAUGUAGGAUAUGCGAGGCGAGCCUGAGCAGAAGGACAUGAGGAUCACCCAUGUAUUGCGGUUUAUGUUCAGAUCGCU | 16.1 | 18.3 | – | – |
| UCUGUAGGAAUACAGACGAAGUGGCCAGAAGGUGAAUGCCACAUGAGGAUCACCCAUGUUUCGAUCAAGGAUAUGGUUUCUCAC | – | – | 312 | 79.8 |

| Sequence | apparent Kd [1] [nM] | apparent Kd [2] [nM] | apparent Kd [3] [nM] | apparent Kd [4] [nM] |
| --- | --- | --- | --- | --- |
| GGGUGGCGUAGAGGAUAUGUGGUACAUGAGGAUCACCCAUGUGCAUAUGAUGUUCGUGUGUCUUCAUAGAAGGCUACGUCGCUA | – | – | 97 | 63 |
| GGAGCACAUAUUAACAUGAGGAUCACCCAUGUCAAAAGACAUGAGGAUAUGGAUCCGAAAAGGAUCUAGAAGGCAUGGUGCUCC | – | – | 690 | 22.1 |
| AUCAUGAGAGGAUAUACAUGAGGAUCACCCAUGUGGUCAUCUCCACGGGCUCAAUUACGUAGAAGGCUCAUUUG | 18 | 66.2 | – | – |
| AGCUAGUCAGGAUAUACGCGAACGAACGAAGCAGUGAAGGGACAUGAGGAUCACCCAUGUAGAAGGGACUAGCA | 27.1 | 53.7 | – | – |
| CUAGUACAUGAGGAUCACCCAUGUCAGGAUAUUGGAUAUGACAUGGAAAACAUGUUUACAAGAAGGGACUAUAG | 285 | 290 | – | – |
| CAGUACUGAGGAUAUACAUGAGGAUCACCCAUGUGUCUAAGGUAGGAUACUACCAUUAGUAGAAGGCAGUACUG | 12.4 | 18.1 | – | – |
| GCGGUAUUGUAAGGAUAUACUCUGUGAUGAAGAGUAGAAGGUACUUACAUGAGGAUCACCCAUGUUUAACGUGAAAAUAACCGC | – | – | 47 | 22.6 |
| UGGAAGGUAUGAGGAUAUGCAUGCGAAACGCAUGCAGAAGGCAUGUCAAUAGACAUGAGGAUCACCCAUGUAUUAUCCUUCCAA | – | – | 455 | 41.7 |
| CGUCUGUCAGGAUAUAGUUACGUAGACAUGAGGAUCACCCAUGUGACGUGGGACUAGUGACUAGAAGGGACGAACG | 22.3 | 52.5 | – | – |
| CUAUUGGCAGGAUAUGCUUUUUUAGACAUGAGGAUCACCCAUGUGAUGAAUUUUGGGUUUGCAGAAGGGCCUGAGU | 67.1 | 100 | – | – |
| AACAAACAUGAGGAUCACCCAUGUGAGGAUAUCGAAACAACAAACAACAAACAACAAACGAGAAGGCGCAACAA | 29.1 | 27.6 | – | – |
| GAACAUGUCCGAGGAUAUCUGGAAACAUUUCCAAGAGAAGGCGGACAUGAGGAUCACCCAUGUCUCUCCUCAUCAAAUCCAAGU | 10.1 | 91.9 | – | – |
| GCAGGAUAAGUGAGGAUAUACCUCUGGAUACAGAGGUAGAAGGCACAUGAGGAUCACCCAUGUUACUCACCUGC | 11.9 | 33.8 | – | – |
| UUACUAUAACAGAAGGCUAGAUAAUAUAUAAAUGGAGGAUAUGUUACAUGAGGAUCACCCAUGUUUCACCCACAUGAGGAUCAC | 16.4 | 52.2 | – | – |
| UACAUGAGGAUCACCCAUGUUUUGUCGUGUAUGGUAUUUAUCUAGGAUAUCAAUCUAUUAAUUUAUGAGAAGGAGAAUAUUAAU | 35.5 | 39.7 | – | – |
| GUUACAUGAGGAUCACCCAUGUAUGUGUGGGAGUAAGUGUCUUAGGAUAUCUAUUAGUUAAAUUAAGAGAAGGAAGAUUGUUGU | – | – | 119 | 127 |
| GGAAGACAAAGUCUUCCAUAACGAACAUGAGGAUCACCCAUGUAGGAUAUGCUUCUCAAAGAGAAGCAGAAGGACAUGUGUCUU | 29.7 | 137 | – | – |
| UGGUACUAGGGAGGAUAUGGGAAGAUACAUGAGGAUCACCCAUGUUUAAGUAUGCCGAGAGGCAACUAGAAGGCCCUAGUACCU | – | – | 1440 | 116 |
